According to ChEMBL document CHEMBL5523695, “Discovery of small molecule benzothiazole and indole derivatives tackling tau 2N4R and α-synuclein fibrils” (Bioorg Med Chem, 2024):
Activity calls are given as the source filed them. The rule behind the calls is not given here.

target: Alpha-synuclein (Homo sapiens) (UniProt P37840); experiment: Inhibition of recombinant alpha-Synuclein (unknown origin) aggregation assessed as reduction in fluorescence intensity by measuring residual activity at 100 uM measured every 20 mins for 40 to 70 hrs by Thioflavin T based fluorescence analysis relative to control; conditions: time 40-70 hrs
Outline: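 Recombinant α-syn (2 μM final) in 10 mM PBS pH 7.4 with 0.5 mM SDS and 300 mM NaCl. Compound at 100 μM final, ThT 20 μM, one borosilicate bead per well. Read at 37 °C every 20 min after 10 s shaking, ex 440/em 485 nm, for 40–70 h. Background was ThT plus 0.25 % DMSO without protein. Plateau fluorescence expressed as % of control, triplicates, mean ± SEM.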

Structure (SMILES)	Activity [%]
COc1cccc2sc(NS(=O)(=O)c3ccccc3)nc12	74.6
COc1cccc2sc(NC(=O)Nc3ccccc3F)nc12	> 200
O=S(=O)(Nc1cccc2[nH]ccc12)c1ccccc1I	74.8
COc1cccc2sc(NC(=O)Nc3ccc(C#N)cc3)nc12	> 200
COc1cccc2sc(NC(=O)c3ccccc3)nc12	107
COc1cccc2sc(NS(=O)(=O)c3ccc(Br)cc3)nc12	43.1
O=C(Nc1ccc([N+](=O)[O-])cc1)Nc1cccc2[nH]ccc12	4
COc1cccc2sc(NC(=O)c3cccs3)nc12	86.6
COc1cccc2sc(NC(=O)c3ccccc3C)nc12	137
COc1cccc2sc(NS(=O)(=O)c3ccc(I)cc3)nc12	42.8
COc1cccc2sc(NC(=O)Nc3cc(Cl)cc(Cl)c3)nc12	> 200
COc1cccc2sc(NC(=O)c3ccccc3Cl)nc12	262
COc1cccc2sc(NC(=O)c3ccc(F)cc3)nc12	103
COc1cccc2sc(NC(=O)Nc3ccccc3[N+](=O)[O-])nc12	64.4
COc1cccc2sc(NC(=O)c3ccc([N+](=O)[O-])cc3)nc12	45.4
O=S(=O)(Nc1ccc2cc[nH]c2c1)c1ccccc1I	104
O=C(Nc1ccc2cc[nH]c2c1)Nc1ccccc1I	83.4
O=S(=O)(Nc1ccc2[nH]ccc2c1)c1ccccc1I	59.7
COc1cccc2sc(NS(=O)(=O)c3ccccc3C)nc12	32.7
O=[N+]([O-])c1ccc(S(=O)(=O)Nc2ccc3cc[nH]c3c2)cc1	63.5
COc1cccc2sc(NS(=O)(=O)c3ccccc3[N+](=O)[O-])nc12	41
COc1cccc2sc(NC(=O)c3cccc(C(F)(F)F)c3)nc12	84.7
COc1cccc2sc(NS(=O)(=O)c3cc(Cl)cc(Cl)c3)nc12	39.3

Structure (SMILES)	Activity [%]
COc1cccc2sc(NC(=O)Nc3ccc([N+](=O)[O-])cc3)nc12	79
COc1cccc2sc(NS(=O)(=O)c3ccc(C#N)cc3)nc12	46.1
COc1cccc2sc(NC(=O)Nc3ccc(C(F)(F)F)cc3)nc12	94.8
COc1cccc2sc(NS(=O)(=O)c3ccccc3F)nc12	64.9
COc1ccccc1NC(=O)Nc1nc2c(OC)cccc2s1	199
COc1cccc2sc(NS(=O)(=O)c3ccc(F)cc3F)nc12	87.9
O=[N+]([O-])c1ccc(S(=O)(=O)Nc2ccc3[nH]ccc3c2)cc1	97.6
COc1cccc2sc(NS(=O)(=O)c3ccccc3Cl)nc12	19.3
COc1cccc2sc(NC(=O)c3ccccc3F)nc12	98.7
COc1cccc2sc(NS(=O)(=O)c3ccc([N+](=O)[O-])cc3)nc12	9.5
COc1cccc2sc(NC(=O)Nc3ccc(I)cc3)nc12	141
COc1ccccc1C(=O)Nc1nc2c(OC)cccc2s1	182
COc1cccc2sc(NC(=O)Nc3ccccc3C)nc12	148
COc1cccc2sc(NC(=O)c3ccccc3[N+](=O)[O-])nc12	102
COc1cccc2sc(NC(=O)Nc3cccs3)nc12	41.6
COc1cccc2sc(NC(=O)c3ccc(I)cc3)nc12	> 200
O=C(Nc1ccc([N+](=O)[O-])cc1)Nc1ccc2[nH]ccc2c1	2.9
COc1cccc2sc(NC(=O)c3ccc(F)cc3F)nc12	128
COc1cccc2sc(NC(=O)c3cc(Cl)cc(Cl)c3)nc12	95.4
COc1cccc2sc(NC(=O)Nc3ccc(F)cc3)nc12	145
COc1cccc2sc(NC(=O)c3ccc(Br)cc3)nc12	> 200
COc1cccc2sc(NS(=O)(=O)c3cccc([N+](=O)[O-])c3)nc12	40.1
COc1cccc2sc(NS(=O)(=O)c3cccc(C(F)(F)F)c3)nc12	56

Structure (SMILES)	Activity [%]
COc1cccc2sc(NC(=O)Nc3ccc(Cl)cc3)nc12	173
COc1cccc2sc(NC(=O)Nc3cccc([N+](=O)[O-])c3)nc12	78.1
COc1cccc2sc(NS(=O)(=O)c3ccc(F)cc3)nc12	70.4
COc1cccc2sc(NS(=O)(=O)c3ccccc3I)nc12	5.8
COc1cccc2sc(NC(=O)Nc3ccc(F)cc3F)nc12	184
COc1ccccc1S(=O)(=O)Nc1nc2c(OC)cccc2s1	79.3
COc1cccc2sc(NC(=O)c3ccc(C(F)(F)F)cc3)nc12	116
COc1cccc2sc(NS(=O)(=O)c3ccc(Cl)cc3)nc12	40.3
COc1cccc2sc(NC(=O)Nc3ccccc3I)nc12	125
COc1cccc2sc(NC(=O)c3ccc(C#N)cc3)nc12	128
O=C(Nc1ccccc1I)Nc1cccc2[nH]ccc12	38.3
COc1cccc2sc(NC(=O)c3ccccc3I)nc12	137
COc1cccc2sc(NC(=O)c3ccc(Cl)cc3)nc12	116
COc1cccc2sc(NC(=O)Nc3ccc(Br)cc3)nc12	170
COc1cccc2sc(NS(=O)(=O)c3cccs3)nc12	41.6
O=C(Nc1ccc2[nH]ccc2c1)Nc1ccccc1I	40.3
O=[N+]([O-])c1ccc(S(=O)(=O)Nc2cccc3[nH]ccc23)cc1	83.9
COc1cccc2sc(NC(=O)c3cccc([N+](=O)[O-])c3)nc12	48.1
COc1cccc2sc(NS(=O)(=O)c3ccc(C(F)(F)F)cc3)nc12	53.8
COc1cccc2sc(NC(=O)Nc3ccccc3)nc12	130
COc1cccc2sc(NC(=O)Nc3cccc(C(F)(F)F)c3)nc12	> 200

target: Alpha-synuclein (Homo sapiens) (UniProt P37840); experiment: Inhibition of recombinant alpha-Synuclein (unknown origin) aggregation assessed as reduction in fluorescence intensity measured every 20 mins for 40 to 70 hrs by Thioflavin T based fluorescence analysis; conditions: dose 3.125-25 µM, time 40-70 hrs

Structure (SMILES)	inhibition
O=C(Nc1ccc([N+](=O)[O-])cc1)Nc1cccc2[nH]ccc12	Dose-Dependent Effect

target: Alpha-synuclein (Homo sapiens) (UniProt P37840); experiment: Inhibition of recombinant alpha-Synuclein (unknown origin) aggregation assessed as reduction in oligomer formation at compound-protein ratio of 1:0.6 incubated for 10 mins in presence of 53W light exposure for 1 sec by PICUP assay; conditions: not given
Outline: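 α-Syn (60 μM) in 10 mM phosphate buffer was cross-linked with Ru(bpy)3 (300 μM) and ammonium persulfate (6 mM), compound at 50, 100 or 200 μM. Light from a 53 W incandescent bulb for 1 s. Laemmli/2-mercaptoethanol added, then 95 °C for 10 min. Samples run on 16 % SDS-PAGE with Coomassie stain; oligomer bands at 35–40 kDa assessed. Controls lacked light or Ru(bpy)3.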

Structure (SMILES)	inhibition
O=C(Nc1ccc([N+](=O)[O-])cc1)Nc1cccc2[nH]ccc12	Active
COc1cccc2sc(NS(=O)(=O)c3ccc([N+](=O)[O-])cc3)nc12	inactive
COc1cccc2sc(NS(=O)(=O)c3ccccc3I)nc12	inactive

target: T1, Microtubule-associated protein tau (Homo sapiens, UniProt P10636); experiment: Inhibition of tau 2N4R (unknown origin) aggregation expressed in Escherichia coli Rosetta BL21 cells assessed as reduction in oligomer formation at 50 to 200 uM incubated for 10 mins in presence of 53W light exposure for 60 sec by PICUP assay; conditions: dose 50-200 µM
Outline: (§1)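 Tau 2N4R or 0N4R, expressed in-house from a pET30a construct in E. coli Rosetta BL21 and purified by heat step plus SP cation exchange, used at 10 μM in 10 mM phosphate buffer. Compound at 50, 100 and 200 μM. Ru(bpy)3 at 300 μM and APS at 6 mM, 60 s light exposure. Samples boiled at 95 °C for 10 min in reducing Laemmli buffer, then 16 % SDS-PAGE with Coomassie.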

T1 sequence (P10636 whole entry): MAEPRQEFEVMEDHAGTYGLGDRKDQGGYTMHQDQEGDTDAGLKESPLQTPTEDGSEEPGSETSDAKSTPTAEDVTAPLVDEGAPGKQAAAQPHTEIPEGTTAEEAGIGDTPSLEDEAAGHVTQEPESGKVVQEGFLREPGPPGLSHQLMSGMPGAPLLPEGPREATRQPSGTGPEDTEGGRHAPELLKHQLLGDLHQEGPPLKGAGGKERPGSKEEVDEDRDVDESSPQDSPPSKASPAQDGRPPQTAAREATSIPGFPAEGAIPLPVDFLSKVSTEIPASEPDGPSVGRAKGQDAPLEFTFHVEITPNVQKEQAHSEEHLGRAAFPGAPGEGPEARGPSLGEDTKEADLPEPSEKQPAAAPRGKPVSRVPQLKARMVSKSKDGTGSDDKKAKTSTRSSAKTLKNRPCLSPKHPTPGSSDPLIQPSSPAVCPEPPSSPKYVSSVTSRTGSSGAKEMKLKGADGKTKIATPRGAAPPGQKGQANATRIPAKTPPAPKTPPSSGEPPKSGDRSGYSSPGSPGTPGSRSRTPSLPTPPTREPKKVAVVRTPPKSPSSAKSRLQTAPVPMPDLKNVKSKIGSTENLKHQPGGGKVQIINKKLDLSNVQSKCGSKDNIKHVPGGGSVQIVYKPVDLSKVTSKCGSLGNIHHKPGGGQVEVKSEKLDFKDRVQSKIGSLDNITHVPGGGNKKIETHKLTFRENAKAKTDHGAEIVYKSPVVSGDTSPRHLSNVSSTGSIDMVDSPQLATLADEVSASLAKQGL

Structure (SMILES)	inhibition
O=C(Nc1ccc([N+](=O)[O-])cc1)Nc1cccc2[nH]ccc12	inactive
O=C(Nc1ccc([N+](=O)[O-])cc1)Nc1ccc2[nH]ccc2c1	inactive

target: T1, Microtubule-associated protein tau; experiment: Inhibition of human tau 0N4R aggregation expressed in Escherichia coli Rosetta BL21 cells assessed as reduction in oligomer formation at 50 to 200 uM incubated for 10 mins in presence of 53W light exposure for 60 sec by PICUP assay; conditions: dose 50-200 µM; outline: as §1

Structure (SMILES)	inhibition
O=C(Nc1ccc([N+](=O)[O-])cc1)Nc1cccc2[nH]ccc12	inactive
O=C(Nc1ccc([N+](=O)[O-])cc1)Nc1ccc2[nH]ccc2c1	inactive

target: Alpha-synuclein (Homo sapiens) (UniProt P37840); experiment: Inhibition of recombinant alpha-Synuclein (unknown origin) aggregation assessed as reduction in protein fibril formation at 100 uM measured after 68 hrs by TEM analysis; conditions: not given
Outline: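 α-Syn (2 μM) samples taken from the ThT kinetic runs after about 68 h at 37 °C, compound at 100 μM, vehicle 0.25 % DMSO. Applied to Formvar-carbon copper grids for 1 min, washed, and stained with 1 % uranyl acetate for 1 min. Imaged by TEM at 40k magnification, 100 kV.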

Structure (SMILES)	inhibition
O=C(Nc1ccc([N+](=O)[O-])cc1)Nc1cccc2[nH]ccc12	Active
O=C(Nc1ccc([N+](=O)[O-])cc1)Nc1ccc2[nH]ccc2c1	Active

target: T1, Microtubule-associated protein tau; experiment: Inhibition of unfolded tau 2N4R (unknown origin) aggregation expressed in Escherichia coli Rosetta BL21 cells assessed as reduction in protein fibril formation at 100 uM measured after 72 hrs by TEM analysis; conditions: not given
Outline: (§2)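 Recombinant tau 2N4R (6 μM) incubated with compound at 100 μM, or 0.25 % DMSO, in 10 mM PBS pH 7.4 for 72 h at 37 °C. Placed on Formvar-carbon copper grids for 1 min, rinsed, and negatively stained with 1 % uranyl acetate. TEM at 40k magnification, 100 kV.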

Structure (SMILES)	inhibition
O=C(Nc1ccc([N+](=O)[O-])cc1)Nc1cccc2[nH]ccc12	Active
O=C(Nc1ccc([N+](=O)[O-])cc1)Nc1ccc2[nH]ccc2c1	Active

target: T1, Microtubule-associated protein tau; experiment: Inhibition of unfolded tau 2N4R (unknown origin) aggregation expressed in Escherichia coli Rosetta BL21 cells assessed as reduction in formation of large dense accumulation of tau fibrils at 100 uM measured after 72 hrs by TEM analysis; conditions: not given; outline: as §2

Structure (SMILES)	inhibition
O=C(Nc1ccc([N+](=O)[O-])cc1)Nc1cccc2[nH]ccc12	Active
O=C(Nc1ccc([N+](=O)[O-])cc1)Nc1ccc2[nH]ccc2c1	Active

target: T1, Microtubule-associated protein tau; experiment: Inhibition of unfolded tau 2N4R (unknown origin) aggregation expressed in Escherichia coli Rosetta BL21 cells assessed as reduction in short and fine needle like fibrils at 100 uM measured after 72 hrs by TEM analysis; conditions: not given; outline: as §2

Structure (SMILES)	inhibition
O=C(Nc1ccc([N+](=O)[O-])cc1)Nc1cccc2[nH]ccc12	Active
O=C(Nc1ccc([N+](=O)[O-])cc1)Nc1ccc2[nH]ccc2c1	Active

target: T1, Microtubule-associated protein tau; experiment: Inhibition of unfolded tau 2N4R (unknown origin) aggregation expressed in Escherichia coli Rosetta BL21 cells assessed as appearance of rounded structures at 100 uM measured after 72 hrs by TEM analysis; conditions: not given; outline: as §2

Structure (SMILES)	inhibition
O=C(Nc1ccc([N+](=O)[O-])cc1)Nc1cccc2[nH]ccc12	Active
O=C(Nc1ccc([N+](=O)[O-])cc1)Nc1ccc2[nH]ccc2c1	Active

target: Alpha-synuclein (Homo sapiens) (UniProt P37840); experiment: (§3) Inhibition of alpha-syn inclusion formation in human M17D cells expressing doxycyclin-inducible alpha-syn-S3K::YFP inclusion-prone fusion protein assessed as reduction in inclusions treated with compound starting from 24 hrs post plating followed by doxycyclin addition at 48 hrs and measured 96 hrs post plating by Incucyte-based analysis; format: cell-based; conditions: time 72.0 hrs
Outline: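 M17D-TR/αS-3K::YFP cells seeded at 30,000 per well and dosed 24 h post-plating at 1.25–40 μM (vehicle 0.1 % DMSO). Transgene induced at 48 h with dox at 1 μg/mL final. At 96 h, Incucyte analysis of punctate YFP inclusions, expressed as fold change vs DMSO. Two independent experiments, 6–12 wells total, mean ± SD, Dunnett's post-hoc test.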

Structure (SMILES)	inhibition
O=C(Nc1ccc([N+](=O)[O-])cc1)Nc1cccc2[nH]ccc12	Active
O=C(Nc1ccc([N+](=O)[O-])cc1)Nc1ccc2[nH]ccc2c1	Active

tested on: not listed separately; experiment: as §3, with “Cytotoxicity against” for “Inhibition of alpha-syn inclusion formation in”, “cell confluency at <20 uM” for “inclusions”; format: toxicity; conditions: 72 h
Outline: (§4)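 Dox-inducible M17D-TR/αS-3K::YFP neuroblastoma cells seeded at 30,000 per well. Compound added 24 h after plating at 1.25–40 μM, with 0.1 % DMSO as vehicle. Dox at 1 μg/mL final was added at 48 h. At 96 h, Incucyte imaging gave confluence fold change vs vehicle. N = 2 independent experiments, 6–12 wells total. Mean ± SD, one-way ANOVA with Dunnett's test.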

Structure (SMILES)	Activity
O=C(Nc1ccc([N+](=O)[O-])cc1)Nc1cccc2[nH]ccc12	Non-Toxic
O=C(Nc1ccc([N+](=O)[O-])cc1)Nc1ccc2[nH]ccc2c1	Non-Toxic

tested on: not listed separately; experiment: as §3, with “Cytotoxicity against” for “Inhibition of alpha-syn inclusion formation in”, “cell confluency at 20 to 40 uM” for “inclusions”; format: toxicity; conditions: 72 h, dose 20-40 µM; outline: as §4

Structure (SMILES)	Activity
O=C(Nc1ccc([N+](=O)[O-])cc1)Nc1cccc2[nH]ccc12	Toxic
O=C(Nc1ccc([N+](=O)[O-])cc1)Nc1ccc2[nH]ccc2c1	Toxic
